# An excerpt weighted towards active compounds, which were near 9.2% of everything screened.
# Dynein transport = dynein cargo transport inhibition; 3617.4 mouse cells, GR-EGFP nuclear translocation imaging; test concentration mostly 20 µM; stimulated with dexamethasone, 1 µM; stronger effect = lower value; z-score, hits read low; hit rate 0.47% among 220,000;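 active = plate z-score of nuclear minus cytoplasmic receptor signal below a set negative limit, without overly bright fluorescence or cell loss, cut at about -3.5 in these data, passing the limit was not always enough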;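 also: z-score of nuclear minus cytoplasmic ring GR-EGFP intensity difference per well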
#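 Buffer or medium: tet-free, stripped-serum medium; Also added: dexamethasone, 1.0 µM final; Technique: high-content fluorescence imaging after fixation; Times: 48 h induction, 1 h compound, 30 min dex at 37 °C; Read-out: per-cell GR-EGFP intensity, nucleus versus surrounding cytoplasmic ring, well-averaged.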
# Autophagy HCS = alters autophagy in cells; MEF GFP-LC3 puncta imaging; test concentration mostly 10 µM; calls only at 10 µM (by protocol); hit rate 0.98% among 190,000; AID 463193;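 active = percentage of spot-positive cells more than 3 SD above its plate mean, without a fluorescence outlier flag or 80% toxicity; inconclusive = no clear call, values can overlap the other calls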;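 also: spot-positive cell cutoff set from DMSO-treated cells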
# bCat KO growth = beta-catenin-lacking colon tumor cell growth suppression; HCT116 beta-catenin knockout viability, CellTiter-Glo, 60 h; stronger effect = lower value; viability, % at 10 µM; hit rate 1.5% among 140,000;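 active = viability at or under a set limit, the compound median less 4 SD, cut at about 6% in these data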;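 also: 0% = Hyamine 1622 control at 20 µM and 100% = untreated cell control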
# Lmaj promast = reduces viability of Leishmania major promastigotes. resazurin fluorescence viability. inhibition, % at 10 µM. hit rate 9% among 200,000; in the data active = inhibition above about 50%;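 also: promastigotes grown with compound for 44 hours at 28 °C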
# PTEN del growth = suppresses growth of cells with PTEN deletion; HCT116 PTEN-null viability, CellTiter-Glo, 60 h; stronger effect = lower value; viability, % at 10 µM; hit rate 1.2% among 140,000; AID 827;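 active = viability at or below a set limit, 4 SD under the median of all tested compounds, cut at about 3.7% in these data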;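 also: PTEN knockout HCT116 line with beta catenin targeted HCT116 as companion control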
# Dynein inh conf = dynein cargo transport inhibition, confirmation | shares compounds with Dynein transport | AID 463116 | calls only at 20 µM | 3617.4 GR-EGFP nuclear translocation imaging, dexamethasone-induced | hit rate 69% among 1,000;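 active = inhibition of receptor movement into the nucleus at or above a set limit in both runs, with normal cell brightness and cell count; inconclusive = limit reached in only one run, brightness and count normal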;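 also: dexamethasone at 1 µM final in well for 30 min; nuclear minus cytoplasmic GR-EGFP mean intensity difference in channel 2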
# Starred values were filed as active, the others as inactive; i = inactive; ? = inconclusive; / = no result shown; + = active, no number.
SMILES,Dynein transport,Autophagy HCS,bCat KO growth,Lmaj promast,PTEN del growth,Dynein inh conf
CC(C)C(c1nnnn1CCc1ccccc1)N1CCSCC1 (stereo not drawn),-0.18,i,/,5,/,/
CCCCCCN(C(=O)CCl)c1ccccc1,-4.7*,/,/,/,/,+
COc1ccc(/C=C/C(=O)CC(O)(c2ccccc2)C(F)(F)F)cc1 (stereo not drawn),-3.8*,i,45,98*,45,+
COc1cccc(-n2nnc3c(=O)n(CC(=O)Nc4ccc(C)cc4)cnc32)c1,-0.5,i,/,-7,/,/
O=C(c1ccc2c(c1)OCO2)N(CC1CCCO1)C1(C(=O)NC2CCCC2)CCCCC1 (stereo not drawn),-0.56,i,71,5,70,/
CN(C)CCCN(C(=O)CCOc1ccccc1)c1nc2c(F)cccc2s1,-7.9*,i,/,50*,/,+
Cc1c(NC(=O)C(C)Sc2ncnc3ccccc23)c(=O)n(-c2ccccc2)n1C (stereo not drawn),0.31,i,/,-4,/,/
COc1cc(/C=C/C(=O)OCC(=O)c2c(N)n(C)c(=O)n(C)c2=O)ccc1OCC#N,0.65,i,/,-2,/,/
CCOc1ccc(C(=O)/C=C/c2cc(OC)c(OC)c(OC)c2)cc1,-4.2*,i,/,27,/,+
O=C(c1cccc(F)c1)N1CCN(Cc2ccco2)CC1,0.028,i,90,-7,94,/
Cc1ccccc1CS(=O)(=O)c1nnc([C@H](Cc2ccccc2)NC(=O)OC(C)(C)C)o1,-5.5*,i,3.5*,-5,2.8*,+
COc1cc(C2SC(C)C(=O)N2CCc2ccccc2)cc(OC)c1OC (stereo not drawn),-0.9,i,/,4,/,/
CCCN(C(=O)c1cc2c(s1)CCC2)c1c(N)n(Cc2ccccc2)c(=O)[nH]c1=O,0.11,/,/,/,/,/
N#CCSc1nnc(Cc2cccc3ccccc23)n1C1CCCCC1,-0.67,i,90,6,84,/
CN1CCN(C2=C(Cl)C(=O)C(c3cnc(N4CCCCC4)s3)=C(Cl)C2=O)CC1,-4.7*,i,1.7*,7,1.6*,+
CCCN(CCC)C(=O)c1cc([N+](=O)[O-])cc2c1-c1ccc([N+](=O)[O-])cc1C2=C(C#N)C#N,-4.6*,/,/,/,/,+
CC(C)CN1C(=O)/C(=C/c2c(N3CCc4ccccc4C3)nc3ccccn3c2=O)SC1=S,-8.6,/,/,/,/,i
CC(=O)c1sc2nc(-c3cccs3)cc(C(F)(F)F)c2c1N,-4.3,+,60,-8,56,+
CC(C(Sc1ccccc1N)c1ccccc1)[N+](=O)[O-] (stereo not drawn),-5.5*,/,/,/,/,+
CC(=O)n1cc(C(C[N+](=O)[O-])SCCN)c2ccccc21 (stereo not drawn),-3.8*,i,77,22,88,i
CCOC(=O)c1csc(NC(=O)c2ccc(C#N)cc2)n1,0.17,i,/,5,/,/
CC1(C)CC(=O)/C(=C\c2cccc([N+](=O)[O-])c2)C(C)(C)N1,-3.6*,i,18,100*,9,+
O=[N+]([O-])c1ccccc1CNC1CCCc2ccccc21 (stereo not drawn),-0.56,i,/,4,/,/
Nc1ccc(Cl)c(S(=O)(=O)Nc2ccc(Cl)cc2)c1,1.3,/,/,/,/,/
CCCCNC(=O)C(c1ccc(-c2ccccc2)cc1)N(CCN1CCOCC1)C(=O)CCCCCN1C(=O)NC(c2ccc([N+](=O)[O-])cc2)C(C(=O)OCc2ccccc2)=C1C (stereo not drawn),-0.23,i,72,-3,75,/
SMILES,Dynein transport,Autophagy HCS,bCat KO growth,Lmaj promast,PTEN del growth,Dynein inh conf
CN(C(=O)COC(=O)c1nc(Cl)c(Cl)c(Cl)c1Cl)C1CCS(=O)(=O)C1 (stereo not drawn),-4.6*,i,/,7,/,+
COc1ccc(NC(=O)/C(Cl)=C(/Cl)S(=O)(=O)Cc2ccccc2)cn1,-5.6*,+,4.5*,42,3.0*,+
COc1ccc(NC(=O)Nc2cc(C)cc(C)c2)cn1,-0.15,/,/,/,/,/
CC(c1ccccc1)N1CCN(C(=O)CCl)CC1 (stereo not drawn),-4.9*,i,/,76*,/,i
CCCCCCc1cc2cc(-c3nnc(-c4ccccc4O)o3)c(=O)oc2cc1O,-5.6,+,0.7*,2,0.7*,+
COc1ccc(Oc2ccc(/C=C/C(=O)c3ccc(O)cc3)cc2[N+](=O)[O-])cc1,-3.6*,i,1.4*,100*,1.3*,+
O=[N+]([O-])/C=C/c1cn(Cc2ccc(F)cc2)c2ccccc12,-3.9*,i,1.9*,99*,1.4*,+

# Assay outcomes deposited in PubChem by several laboratories.
